ChEMBL document CHEMBL3351887, “'Click' assembly of glycoclusters and discovery of a trehalose analogue that retards Aβ40 aggregation and inhibits Aβ40-induced neurotoxicity” (Bioorg Med Chem Lett, 2014)

What was measured:
[1] = molecular target: Amyloid-beta precursor protein (Homo sapiens) (UniProt P05067); assay: Inhibition of amyloid beta-40 aggregation (unknown origin) assessed as extension of lag phase of Abeta40 aggregation by ThT fluorescence assay
How it was run: (§1)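 Monomer-rich Aβ40 (35 µM, supernatant after NaOH dissolution, sonication and ultracentrifugation) was incubated with 10 nM–100 µM compound in 20 mM phosphate buffer pH 7.4 (I 0.15 M), with 20 µM ThT and 0.007% NaN3, quiescent at 37 °C. Fluorescence (ex 440, em 480 nm) was read every 5 min. Lag time came from an empirical sigmoidal nonlinear-regression fit; mean ± SE of four independent experiments.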

[2] = molecular target: Amyloid-beta precursor protein (Homo sapiens) (UniProt P05067); assay: Inhibition of amyloid beta-40 aggregation (unknown origin) assessed as extension of lag phase of Abeta40 aggregation at 100 uM by ThT fluorescence assay; set-up: scale not given: the % may be the effect or the level left; how it was run: as §1
[3] = molecular target: Amyloid-beta precursor protein (Homo sapiens) (UniProt P05067); assay: Inhibition of amyloid beta-40 aggregation (unknown origin) assessed as alpha-helix at 6 uM after 72 hrs by CD spectra analysis (reference value: 11 to 15%); set-up: scale not given: the % may be the effect or the level left
[4] = molecular target: Amyloid-beta precursor protein (Homo sapiens) (UniProt P05067); assay: Inhibition of amyloid beta-40 aggregation (unknown origin) assessed as alpha-helix at 30 uM after 72 hrs by CD spectra analysis (reference value: 11 to 15%); set-up: scale not given: the % may be the effect or the level left
[5] = molecular target: Amyloid-beta precursor protein (Homo sapiens) (UniProt P05067); assay: Inhibition of amyloid beta-40 aggregation (unknown origin) assessed as alpha-helix at 150 uM after 72 hrs by CD spectra analysis (reference value: 11 to 15%); set-up: scale not given: the % may be the effect or the level left
[6] = molecular target: Amyloid-beta precursor protein (Homo sapiens) (UniProt P05067); assay: Inhibition of amyloid beta-40 aggregation (unknown origin) assessed as beta-sheet at 6 uM after 72 hrs by CD spectra analysis (reference value: 1 to 3%); set-up: scale not given: the % may be the effect or the level left
[7] = molecular target: Amyloid-beta precursor protein (Homo sapiens) (UniProt P05067); assay: Inhibition of amyloid beta-40 aggregation (unknown origin) assessed as beta-sheet at 30 uM after 72 hrs by CD spectra analysis (reference value: 1 to 3%); set-up: scale not given: the % may be the effect or the level left
[8] = molecular target: Amyloid-beta precursor protein (Homo sapiens) (UniProt P05067); assay: Inhibition of amyloid beta-40 aggregation (unknown origin) assessed as beta-sheet at 150 uM after 72 hrs by CD spectra analysis (reference value: 1 to 3%); set-up: scale not given: the % may be the effect or the level left
[9] = molecular target: Amyloid-beta precursor protein (Homo sapiens) (UniProt P05067); assay: Inhibition of amyloid beta-40 aggregation (unknown origin) assessed as beta-turns at 6 uM after 72 hrs by CD spectra analysis (reference value: 0%); set-up: scale not given: the % may be the effect or the level left
[10] = molecular target: Amyloid-beta precursor protein (Homo sapiens) (UniProt P05067); assay: Inhibition of amyloid beta-40 aggregation (unknown origin) assessed as beta-turns at 30 uM after 72 hrs by CD spectra analysis (reference value: 0%); set-up: scale not given: the % may be the effect or the level left
[11] = molecular target: Amyloid-beta precursor protein (Homo sapiens) (UniProt P05067); assay: Inhibition of amyloid beta-40 aggregation (unknown origin) assessed as beta-turns at 150 uM after 72 hrs by CD spectra analysis (reference value: 0%); set-up: scale not given: the % may be the effect or the level left
[12] = molecular target: Amyloid-beta precursor protein (Homo sapiens) (UniProt P05067); assay: Inhibition of amyloid beta-40 aggregation (unknown origin) assessed as unordered at 6 uM after 72 hrs by CD spectra analysis (reference value: 84 to 87%); set-up: scale not given: the % may be the effect or the level left
[13] = molecular target: Amyloid-beta precursor protein (Homo sapiens) (UniProt P05067); assay: Inhibition of amyloid beta-40 aggregation (unknown origin) assessed as unordered at 30 uM after 72 hrs by CD spectra analysis (reference value: 84 to 87%); set-up: scale not given: the % may be the effect or the level left
[14] = molecular target: Amyloid-beta precursor protein (Homo sapiens) (UniProt P05067); assay: Inhibition of amyloid beta-40 aggregation (unknown origin) assessed as unordered at 150 uM after 72 hrs by CD spectra analysis (reference value: 84 to 87%); set-up: scale not given: the % may be the effect or the level left
[15] = molecular target: Amyloid-beta precursor protein (Homo sapiens) (UniProt P05067); assay: Inhibition of amyloid beta-40 aggregation (unknown origin) assessed as fibril width at 300 uM for 7 days at pH 7.4 by transmission electron microscopy (reference value: 12.3 +/- 1.2 nanometer)
How it was run: (§2)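 Aβ40 (60 µM in control) was incubated quiescently with the compound at compound:Aβ40 molar ratios of 1:5, 1:1 and 5:1, pH 7.4, 37 °C, for 7 days. Fibril width and length were then measured from transmission electron microscopy images.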

[16] = molecular target: Amyloid-beta precursor protein (Homo sapiens) (UniProt P05067); assay: Inhibition of amyloid beta-40 aggregation (unknown origin) assessed as fibril length at 300 uM for 7 days at pH 7.4 by transmission electron microscopy (reference value: > 2 micrometer); how it was run: as §2
[17] = Neuroprotective activity in C57BL/6 mouse primary cortical neurons assessed as reduction in amyloid beta-40-induced cell death at 40 uM pre-incubated with amyloid beta-40 for 6 hrs and measured after 48 hrs by trypan blue dye exclusion assay; format: functional, Cerebral cortex neuron; set-up: scale not given: the % may be the effect or the level left
How it was run: (§3)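 Aβ40 (40 µM) was preincubated with or without compound for 6 h at 37 °C, at molar ratios 1:1 and 2.5:1 (compound:Aβ40). It was then added to 7–9-day-old primary cortical neurons cultured from 6 pregnant C57BL/6 mice. After 48 h, cells were stained with trypan blue and live and dead cells were counted. Values are mean + SE.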

[18] = Neuroprotective activity in C57BL/6 mouse primary cortical neurons assessed as reduction in amyloid beta-40-induced cell death at 100 uM pre-incubated with amyloid beta-40 for 6 hrs and measured after 48 hrs by trypan blue dye exclusion assay; format: functional, Cerebral cortex neuron; set-up: scale not given: the % may be the effect or the level left; how it was run: as §3
[19] = Toxicity in C57BL/6 mouse primary cortical neurons assessed as reduction in cell viability at 40 to 100 uM after 48 hrs by trypan blue dye exclusion assay; format: cell-based; details: cerebral cortex neuron

Sequence of Amyloid-beta precursor protein (Homo sapiens) (P05067 whole entry): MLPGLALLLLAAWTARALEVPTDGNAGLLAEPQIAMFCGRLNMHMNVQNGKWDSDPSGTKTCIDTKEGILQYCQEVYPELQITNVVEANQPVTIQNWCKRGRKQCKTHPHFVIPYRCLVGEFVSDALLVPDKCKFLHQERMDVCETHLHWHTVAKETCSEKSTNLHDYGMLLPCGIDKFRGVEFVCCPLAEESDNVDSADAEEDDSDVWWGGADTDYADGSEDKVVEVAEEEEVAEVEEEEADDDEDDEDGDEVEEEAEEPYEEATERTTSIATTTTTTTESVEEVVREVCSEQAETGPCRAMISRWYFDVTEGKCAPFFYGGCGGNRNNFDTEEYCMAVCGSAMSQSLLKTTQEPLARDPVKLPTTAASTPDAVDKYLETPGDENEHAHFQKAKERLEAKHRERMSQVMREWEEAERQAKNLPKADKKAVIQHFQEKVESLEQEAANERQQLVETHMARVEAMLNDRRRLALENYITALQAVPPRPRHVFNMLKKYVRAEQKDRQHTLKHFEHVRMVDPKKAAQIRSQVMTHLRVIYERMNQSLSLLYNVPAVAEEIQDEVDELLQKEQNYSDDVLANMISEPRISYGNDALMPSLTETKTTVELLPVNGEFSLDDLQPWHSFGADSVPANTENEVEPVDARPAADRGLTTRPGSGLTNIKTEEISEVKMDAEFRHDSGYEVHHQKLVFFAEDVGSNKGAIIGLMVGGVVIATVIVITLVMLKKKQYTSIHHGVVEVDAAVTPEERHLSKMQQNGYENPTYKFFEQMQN

SMILES | inhibition [1] | Activity [2] | Activity [3] | Activity [4] | Activity [5] | Activity [6] | Activity [7] | Activity [8] | Activity [9] | Activity [10] | Activity [11] | Activity [12] | Activity [13] | Activity [14] | Activity [15] | Activity [16] | Activity [17] | Activity [18] | Activity [19]
OC[C@H]1O[C@H](O[C@H]2O[C@H](Cn3cc(COCC(COCc4cn(C[C@H]5O[C@H](O[C@H]6O[C@H](CO)[C@@H](O)[C@H](O)[C@H]6O)[C@H](O)[C@@H](O)[C@@H]5O)nn4)(COCc4cn(C[C@H]5O[C@H](O[C@H]6O[C@H](CO)[C@@H](O)[C@H](O)[C@H]6O)[C@H](O)[C@@H](O)[C@@H]5O)nn4)COCC(COCc4cn(C[C@H]5O[C@H](O[C@H]6O[C@H](CO)[C@@H](O)[C@H](O)[C@H]6O)[C@H](O)[C@@H](O)[C@@H]5O)nn4)(COCc4cn(C[C@H]5O[C@H](O[C@H]6O[C@H](CO)[C@@H](O)[C@H](O)[C@H]6O)[C@H](O)[C@@H](O)[C@@H]5O)nn4)COCc4cn(C[C@H]5O[C@H](O[C@H]6O[C@H](CO)[C@@H](O)[C@H](O)[C@H]6O)[C@H](O)[C@@H](O)[C@@H]5O)nn4)nn3)[C@@H](O)[C@H](O)[C@H]2O)[C@H](O)[C@@H](O)[C@@H]1O | Dose-dependent effect | 45% | 21% | 20% | 22% | 35% | 32% | 16% | 27% | 30% | 26% | 17% | 18% | 36% | 8.7 nm | < 2 µm | 45% | 59% | Non-toxic
OC[C@H]1O[C@@H](n2cc(COCC(COCc3cn([C@@H]4O[C@H](CO)[C@@H](O)[C@H](O)[C@H]4O)nn3)(COCc3cn([C@@H]4O[C@H](CO)[C@@H](O)[C@H](O)[C@H]4O)nn3)COCC(COCc3cn([C@@H]4O[C@H](CO)[C@@H](O)[C@H](O)[C@H]4O)nn3)(COCc3cn([C@@H]4O[C@H](CO)[C@@H](O)[C@H](O)[C@H]4O)nn3)COCc3cn([C@@H]4O[C@H](CO)[C@@H](O)[C@H](O)[C@H]4O)nn3)nn2)[C@H](O)[C@@H](O)[C@@H]1O | Dose-dependent effect | 28% | – | – | – | – | – | – | – | – | – | – | – | – | – | – | – | – | –
